The target of data set [1] is T1, Voltage-gated inwardly rectifying potassium channel KCNH2 (Homo sapiens, UniProt Q12809). The data set can be described thus: Inhibition of human ERG by electrophysiology method.
Data set [2] in a line: Dose normalized AUC in Sprague-Dawley rat at 1 mg/kg, po. Format: ADME, organism-based. The note with it: in vivo.
Data set [3] in a line: Oral bioavailability in Sprague-Dawley rat at 1 mg/kg. Particulars: in vivo. Format: ADME, organism-based.
Data set [4] is described as follows: Half life in Sprague-Dawley rat at 0.5 mg/kg, iv or 1 mg/kg, po. It is filed as ADME, organism-based. The note with it: in vivo.
The target of data set [5] is T2, ATP-sensitive inward rectifier potassium channel 1 (Homo sapiens, UniProt P48048).
T2 sequence (P48048 whole entry): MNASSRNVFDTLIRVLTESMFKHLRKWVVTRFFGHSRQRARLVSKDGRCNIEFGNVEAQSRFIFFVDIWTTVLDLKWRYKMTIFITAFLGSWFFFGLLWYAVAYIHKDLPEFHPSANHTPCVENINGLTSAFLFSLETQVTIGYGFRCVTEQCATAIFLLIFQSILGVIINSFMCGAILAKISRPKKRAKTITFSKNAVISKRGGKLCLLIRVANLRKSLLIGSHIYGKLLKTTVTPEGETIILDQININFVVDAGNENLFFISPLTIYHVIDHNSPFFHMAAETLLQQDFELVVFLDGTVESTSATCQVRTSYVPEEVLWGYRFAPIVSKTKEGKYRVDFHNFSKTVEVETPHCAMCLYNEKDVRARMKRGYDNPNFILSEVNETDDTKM
The data set can be described thus: Inhibition of human ROMK expressed in CHO cells after 6 mins at -70 mV holding potential by electrophysiology method. Format: cell-based.

Data set [6] has as its system CHO. The data set can be described thus: Selectivity ratio of IC50 for displacement of 35S-MK499 from human ERG to IC50 for human ROMK expressed in CHO cells. It is filed as cell-based.
Data set [7] addresses T1, Voltage-gated inwardly rectifying potassium channel KCNH2. The data set can be described thus: Displacement of 35S-MK499 from human ERG expressed in HEK293 cell membranes. A digest of the protocol:
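Membranes were prepared from HEK-293 cells stably expressing hERG. Binding was measured as displacement of 35S-MK499.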
On the technique in general: In a radioligand displacement assay an active substance lowers the binding of a labelled ligand.

Data set [8] in a line: Half life in po dosed human. Format: ADME, organism-based. The note with it: in vivo.
Data set [9] is described as follows: Half life in Sprague-Dawley rat at 1 mg/kg, iv or 2 mg/kg, po. Format: ADME, organism-based. The note with it: in vivo.
The nature of data set [10]: Dose normalized AUC in Sprague-Dawley rat at 2 mg/kg, po. It is filed as ADME, organism-based. The note with it: in vivo.
Data set [11] in a line: Oral bioavailability in Sprague-Dawley rat at 2 mg/kg. It is filed as ADME, organism-based. The note with it: in vivo.

Structures are written as SMILES.

T1 sequence (Q12809 whole entry): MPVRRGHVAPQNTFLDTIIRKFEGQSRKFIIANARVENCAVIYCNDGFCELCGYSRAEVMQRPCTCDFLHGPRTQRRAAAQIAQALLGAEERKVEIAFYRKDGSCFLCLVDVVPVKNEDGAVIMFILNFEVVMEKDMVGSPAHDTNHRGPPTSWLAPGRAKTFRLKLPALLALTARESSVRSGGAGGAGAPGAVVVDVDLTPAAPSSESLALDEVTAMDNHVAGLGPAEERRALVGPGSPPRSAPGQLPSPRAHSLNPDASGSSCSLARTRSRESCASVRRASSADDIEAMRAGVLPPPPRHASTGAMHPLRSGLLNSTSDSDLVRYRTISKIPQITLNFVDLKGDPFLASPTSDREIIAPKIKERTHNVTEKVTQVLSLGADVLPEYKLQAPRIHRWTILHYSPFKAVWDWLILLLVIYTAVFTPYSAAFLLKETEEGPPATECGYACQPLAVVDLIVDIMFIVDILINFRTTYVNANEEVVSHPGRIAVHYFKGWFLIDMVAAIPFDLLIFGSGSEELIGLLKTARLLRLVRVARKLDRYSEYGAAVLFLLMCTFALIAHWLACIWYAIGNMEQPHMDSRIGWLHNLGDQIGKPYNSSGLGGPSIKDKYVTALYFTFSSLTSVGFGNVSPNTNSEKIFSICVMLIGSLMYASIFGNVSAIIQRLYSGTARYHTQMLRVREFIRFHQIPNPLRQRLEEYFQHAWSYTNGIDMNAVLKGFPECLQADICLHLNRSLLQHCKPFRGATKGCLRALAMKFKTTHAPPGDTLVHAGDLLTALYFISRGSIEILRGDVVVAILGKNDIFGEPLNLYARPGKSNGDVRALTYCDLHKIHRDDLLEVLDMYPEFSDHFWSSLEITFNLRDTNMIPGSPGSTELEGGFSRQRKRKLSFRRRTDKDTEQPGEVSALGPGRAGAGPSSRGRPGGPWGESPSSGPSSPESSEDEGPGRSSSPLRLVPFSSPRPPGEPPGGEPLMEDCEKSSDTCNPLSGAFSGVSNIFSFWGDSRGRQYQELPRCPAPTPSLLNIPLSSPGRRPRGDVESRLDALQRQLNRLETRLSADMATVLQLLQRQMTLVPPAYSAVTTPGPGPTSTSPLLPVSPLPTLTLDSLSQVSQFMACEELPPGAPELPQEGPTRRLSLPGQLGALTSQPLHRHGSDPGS

On to `Cc1c([C@@H]2CN3CCN(C(=O)Cc4cnc(-n5cnnn5)cn4)C[C@H]3CO2)ccc(F)c1C#N`, for which the IC50 was found to be 10000 nM in data set [1] and 33 nM in data set [5]. Moreover, in data set [2], the AUC/dose is 4.64 µM·kg·h/mg. In data set [3], the bioavailability came to 100%. The compound further showed a half-life in [4] of 84 min.
`Cc1c([C@H]2CN3CCN(C(=O)Cc4ccc(-n5cnnn5)nc4)C[C@H]3CO2)ccc2c1COC2=O`: in data set [6], the Ratio IC50 was found to be 305. Also, the results for the IC50 in data set [1], in data set [7] and in data set [5] were 56500 nM, 26800 nM and 88 nM, respectively. The AUC/dose in [2] is 0.32 µM·kg·h/mg. For the same compound, in [3], the bioavailability was found to be 46%. The compound also showed a half-life in data set [4] of 40.2 min.
`O=C1OCCc2cc([C@@H]3CN4CCN(C(=O)Cc5ccc(-n6cnnn6)cc5)C[C@H]4CO3)ccc21` had a half-inhibitory concentration (IC50) in data set [1] of more than 30000 nM.
Take `Cc1c([C@H]2CN3CCN(C(=O)Cc4ccc(-n5cnnn5)nc4)C[C@@H]3CO2)ccc2c1COC2=O`: in data set [6], the Ratio IC50 amounted to 508. The IC50 in data set [7] was 53400 nM; in [5], 105 nM.
Take `Cc1c([C@H]2CN3CCN(C(=O)Cc4ccc(-n5cnnn5)nc4)C[C@H]3CO2)ccc2nonc12`: the IC50 is 10000 nM in data set [1] and 83 nM in data set [5]. Further, the AUC/dose in data set [2] came to 1.8 µM·kg·h/mg. Besides, in data set [3], the bioavailability turned out to be 100%. This compound also had a half-life in data set [4] of 58.2 min.
Turning to `Cc1cccc(Nc2ccncc2S(=O)(=O)NC(=O)NC(C)C)c1` [TORSEMIDE], in data set [8], the half-life was 180 min.
Turning to `O=C1OCCc2cc([C@@H]3CN4CCN(C(=O)Cc5cnc(-n6cnnn6)nc5)C[C@H]4CO3)ccc21`, the IC50 in data set [1] was more than 90000 nM; in [5] it was 260 nM. Further, the AUC/dose in data set [2] was found to be 0.18 µM·kg·h/mg. The bioavailability in data set [3] turned out to be 12%. In data set [4], this compound gave a half-life of 29.4 min.
In turn, `O=C1OCCc2cc([C@H]3CN4CCN(C(=O)Cc5ccc(-n6cnnn6)nc5)C[C@@H]4CO3)ccc21` showed an AUC/dose in data set [2] of 2.25 µM·kg·h/mg. For the same compound, in data set [3], the bioavailability was 98%. The compound further had a half-life in data set [4] of 45 min. The IC50 in [5] turned out to be 165 nM.
For `Cc1c([C@@H]2CN3CCN(C(=O)Cc4cnc(-n5cnnn5)nc4)C[C@H]3CO2)ccc(F)c1C#N`, the midpoint of inhibition in data set [5], the IC50, lay at 18 nM.
In turn, `Cc1c([C@H]2CN3CCN(C(=O)Cc4cnc(-n5cnnn5)nc4)C[C@H]3CO2)ccc(F)c1C#N` gave a half-life in data set [9] of 81.6 min. In [10], this compound displayed an AUC/dose of 1.01 µM·kg·h/mg. Moreover, the IC50 in data set [5] worked out at 39 nM. The same compound gave a bioavailability in [11] of 54%.
Turning to `O=C(Cc1ccc(-n2cnnn2)nc1)N1CCN2C[C@H](c3ccc4nonc4c3)OC[C@@H]2C1`, it took 104 nM to reach half-maximal inhibition in [5] (IC50).
Regarding `Cc1c([C@@H]2CN3CCN(C(=O)Cc4ccc(-n5cnnn5)nc4)C[C@@H]3CO2)ccc2c1COC2=O`, the Ratio IC50 in data set [6] amounted to 690. Moreover, the results for the IC50 in data set [1], in data set [7] and in data set [5] were 74900 nM, 59400 nM and 86 nM, respectively. In [2], this compound yielded an AUC/dose of 2.02 µM·kg·h/mg. In data set [3], this compound came in with a bioavailability of 100%. The compound also showed a half-life in data set [4] of 48 min.
In the case of `Cc1c(C#N)cccc1[C@@H]1CN2CCN(C(=O)Cc3ccc(-n4cnnn4)nc3)C[C@@H]2CO1`, the figures for the IC50 in data set [1] and in data set [5] were 14800 nM and 27 nM, respectively. In addition, the AUC/dose in data set [2] was found to be 2 µM·kg·h/mg. Moreover, the bioavailability in [3] is 67%. Besides, in [4], the half-life is 98.4 min.
For `Cc1c([C@@H]2CN3CCN(C(=O)Cc4ccc(-n5cnnn5)nc4)C[C@H]3CS2)ccc2c1COC2=O`, in data set [6], the Ratio IC50 was 89. In addition, the IC50 in [7] came to 8900 nM; in data set [5], 100 nM.
In the case of `Cc1c([C@H]2CN3CCN(C(=O)Cc4ccc(-n5cnnn5)cn4)C[C@H]3CO2)ccc(F)c1C#N`, the IC50 in [1] was 19900 nM; in data set [5] it was 70 nM. The bioavailability in data set [3] worked out at 68%. In data set [4], this compound gave a half-life of 57.6 min.
Take `O=C1OCCc2cc([C@@H]3CN4CCN(C(=O)Cc5ccc(-n6cnnn6)nc5)C[C@H]4CO3)ccc21`: the AUC/dose in data set [2] is 1.4 µM·kg·h/mg. This compound returned a bioavailability in data set [3] of 65%. In [4], the half-life is 51 min. This compound also gave an IC50 in [5] of 57 nM.
In [5], `O=C1OCCc2cc([C@H]3CN4CCN(C(=O)Cc5ccc(-n6cnnn6)nc5)C[C@H]4CO3)ccc21` registered an IC50 of 205 nM. That is a sub-micromolar value.
For the compound `Cc1c([C@@H]2CN3CCN(C(=O)Cc4ccc(-n5cnnn5)nc4)C[C@H]3CO2)ccc2nonc12`, the IC50 is more than 10000 nM in [1] and 72 nM in data set [5].
For `Cc1c(C#N)cccc1[C@H]1CN2CCN(C(=O)Cc3ccc(-n4cnnn4)nc3)C[C@H]2CO1` the same measures were 17600 nM and 112 nM.
In the same order, the values of `Cc1c([C@@H]2CN3CCN(C(=O)Cc4ccc(-n5cnnn5)nc4)C[C@@H]3CO2)ccc(F)c1C#N` are more than 10000 nM and 60 nM.
With `Cc1c([C@H]2CN3CCN(C(=O)Cc4ccc(-n5cnnn5)nn4)C[C@H]3CO2)ccc(F)c1C#N`, the IC50 in [5] was 86 nM.
Turning to `Cc1c([C@H]2CN3CCN(C(=O)Cc4cnc(-n5cnnn5)cn4)C[C@H]3CO2)ccc(F)c1C#N`, the results for the IC50 in [1] and in data set [5] were 12300 nM and 107 nM, respectively.
`O=C(Cc1ccc(-n2cnnn2)nc1)N1CCN2C[C@@H](c3ccc4nonc4c3)OC[C@@H]2C1`: it took 45 nM to reach half-maximal inhibition in data set [5] (IC50). This counts as double-digit nanomolar.
For `Cc1c([C@@H]2CN3CCN(C(=O)Cc4ccc(-n5cnnn5)nc4)C[C@H]3CO2)ccc2c1COC2=O`, the Ratio IC50 in [6] came out at 325. Besides, the IC50 in [1] came out at 19700 nM; in data set [7] it was 21100 nM; in [5], 65 nM. This compound also displayed an AUC/dose in data set [2] of 2.05 µM·kg·h/mg. The bioavailability in [3] was 82%. Moreover, the half-life in data set [4] is 60 min.
With `Cc1c([C@H]2CN3CCN(C(=O)Cc4ccc(-n5cnnn5)nc4)C[C@H]3CO2)ccc(F)c1C#N`, the IC50 was found to be 12500 nM in data set [1] and 41 nM in data set [5]. Moreover, the AUC/dose in [2] is 1.8 µM·kg·h/mg. Besides, in data set [3], the bioavailability is 69%. The compound further gave a half-life in [4] of 87.6 min.
Compound `Cc1c(C#N)cccc1[C@@H]1CN2CCN(C(=O)Cc3ccc(-n4cnnn4)nc3)C[C@H]2CO1` displayed an IC50 in data set [5] of 50 nM.
`Cc1c([C@@H]2CN3CCN(C(=O)Cc4ccc(-n5cnnn5)nc4)C[C@H]3CO2)ccc(F)c1C#N`: the IC50 was determined as 10000 nM in data set [1] and 36 nM in data set [5]. The AUC/dose in [2] came to 1 µM·kg·h/mg. The same compound registered a bioavailability in data set [3] of 57%. In data set [4], this compound had a half-life of 63 min.
Take `Cc1c([C@H]2CN3CCN(C(=O)Cc4ccc(-n5cnnn5)nc4)C[C@@H]3CN2)ccc2c1COC2=O`: the Ratio IC50 in data set [6] stood at 157. In addition, the IC50 was found to be 22000 nM in [7] and 140 nM in [5].

The IC50 is the concentration at which inhibition is half-maximal. A lower IC50 goes with inhibition by little substance. What is called bioavailability is the share of a dose that reaches the circulation, judged against a reference dose that is usually intravenous. A low value points to poor availability. The term half-life denotes the time in which the quantity being followed falls by half.

(Values after ChEMBL document CHEMBL3868612, “Discovery of a potent and selective ROMK inhibitor with improved pharmacokinetic properties based on an octahydropyrazino[2,1-c][1,4]oxazine scaffold” (Bioorg Med Chem Lett, 2016).)
